From PubChem
ASAP1 GAP inh = ASAP1 ArfGAP inhibition; Q9ULH1; ASAP1-stimulated ARF1 GTP hydrolysis, GDP FP detection; inhibition, % at 16.5 µM; 0.19% of 360,000 active; AID 624377; in the data active means inhibition above about 25%
Target sequence (Q9ULH1 325-724 limits assumed): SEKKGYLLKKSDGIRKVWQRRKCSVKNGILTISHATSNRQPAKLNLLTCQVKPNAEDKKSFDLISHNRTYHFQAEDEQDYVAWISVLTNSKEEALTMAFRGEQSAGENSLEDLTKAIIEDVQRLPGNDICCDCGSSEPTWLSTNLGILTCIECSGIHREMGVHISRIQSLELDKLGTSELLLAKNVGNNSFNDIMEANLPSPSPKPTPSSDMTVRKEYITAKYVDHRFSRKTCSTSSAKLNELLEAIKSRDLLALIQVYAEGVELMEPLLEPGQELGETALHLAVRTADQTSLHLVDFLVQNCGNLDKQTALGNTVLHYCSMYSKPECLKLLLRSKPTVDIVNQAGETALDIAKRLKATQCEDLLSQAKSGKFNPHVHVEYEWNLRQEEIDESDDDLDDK
H9c2 protect = myocardial damage modulation in H9c2 cells; H9c2 cardiomyocytes, H2O2 injury protection, ATPLite, 2 h; protection from H2O2 cell death, % at 20 µM; 0.63% of 360,000 active; AID 588492;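 active means compounds giving at least 50% protection of heart cells from peroxide-induced death in the single-dose screen, raw or plate-pattern-corrected value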
Neddylation inh = inhibitors of human cullin neddylation; 0.58% of 360,000 active; inhibition, % at 25 µM; P61081+Q13564; AID 651699; TR-FRET cullin neddylation, biochemical; in the data active means inhibition above about 36%
ARFGAP1 inhibitor = inhibitors of rat ARFGAP1 | AID 651572 | 0.26% of 360,000 active | Arfgap1-stimulated ARF1 GTP hydrolysis, GDP FP detection | inhibition, % at 16.5 µM | Q62848;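 active means inhibition above a per-plate limit, mean inhibition of low control wells plus 3 SD, cut at about 25% in these data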
Target sequence (Q62848 1-136 limits assumed): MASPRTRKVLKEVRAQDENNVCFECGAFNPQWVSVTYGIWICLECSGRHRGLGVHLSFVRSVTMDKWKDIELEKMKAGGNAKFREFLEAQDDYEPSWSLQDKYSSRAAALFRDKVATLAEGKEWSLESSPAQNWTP
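Material – truncated rat Arfgap1 GAP domain · Buffer or medium – HEPES-based buffer, pH 7.5 · Reagent – human ARF1(Δ1-17)-GTP substrate · Dosing – 16.5 µM single point, 1.26% DMSO · Schedule – GTP hydrolysis reaction 2 h at 25 °C · Technique – GDP detection by fluorescence polarization · Benchmarks – No-Arfgap1 wells (100%) versus DMSO full-reaction wells (0%) · Repeats – single replicate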
Of the large screens only hits and unclear results are named; the others gave an inactive call. Sampled rows, rich in hits. Any-hit rate of the full collection: about 1.6%.

COc1ccc(C(=O)Nc2cccc(NC(=O)c3ccc(OC)c(OC)c3)n2)cc1OC	H9c2 protect 53.5
CCCCc1nc2sc3c(c2c(=O)[nH]1)CCC3	H9c2 protect 70
Cc1cc(C(F)(F)F)nn1CC(=O)NNC(=S)Nc1ccc(Cl)cc1	none
COc1cc(C(=O)NCCNc2nc3c(C)cccc3cc2C#N)cc(OC)c1OC	none
COc1cccc2cc(-c3cn4ccc(C)cc4n3)c(=O)oc12	none
Cc1cccc(NC(=O)CCN2CCN(C)CC2)c1	none
C[C@H](O)[C@@H]1C(=O)N2CCc3c([nH]c4c(-c5ccccc5)cccc34)[C@@H]2C[C@@H]1N(C)C(=O)c1ccco1	none (no result: H9c2 protect, Neddylation inh)
COc1ccc([C@@H]2C[C@H]3[C@@H](CN2S(=O)(=O)c2ccccc2)C(=O)C[C@@H](c2cccc(Cl)c2)N3S(=O)(=O)c2ccc(C)cc2)cc1	none (no result: ASAP1 GAP inh, ARFGAP1 inhibitor)
Cc1ccc(-c2nn(-c3ccccc3)c3[nH]c(=O)c(CNCc4ccccc4)cc23)cc1	H9c2 protect 52
CCCN1c2cccc3cccc(c23)S1(=O)=O	Neddylation inh 47.9
Cc1cc(NC(c2cccnc2)c2ccc3cccnc3c2O)no1 (stereo not drawn)	H9c2 protect 57
NC(=O)c1cnc(Cc2c[nH]c3ccccc23)c(I)c1	none
O=C(NCc1ccccc1)[C@H]1CCCN1C(=O)[C@H]1CCCN1C(=O)c1ccc(Cl)cc1	none (no result: H9c2 protect, Neddylation inh)
COc1cc(-n2c(=O)c3ccccc3n(Cc3cc(=O)n4ccccc4n3)c2=O)cc(OC)c1OC	H9c2 protect 56.6
CN(CCc1ccccc1)C(=O)c1ccc(NC(=O)Cc2ccc(NC(=O)C3CCN(C(=O)CCc4ccccc4)CC3)cc2)cc1	none
NC1=C(Cl)C(=O)c2ccc(S(N)(=O)=O)cc2C1=O	ASAP1 GAP inh 57
CC1Cc2ccccc2N1c1ncnc2nc[nH]c12 (stereo not drawn)	Neddylation inh 66.2 (not shown: ASAP1 GAP inh, ARFGAP1 inhibitor)
Cc1ccccc1N(C(=O)c1snc(C(N)=O)c1N)C(C(=O)NC1CCCCC1)c1ccc(O)cc1 (stereo not drawn)	none (not shown: Neddylation inh)
Cc1ccc(C(=O)NNC(=S)NC(=O)c2ccc(Cl)cc2Cl)cc1	H9c2 protect 54
CCCCN(CCCC)S(=O)(=O)c1ccc(C(=O)Nc2nnc(CSC)o2)cc1	H9c2 protect 49.5
C=CC[C@]12C[C@@]3(O[C@H](C4CCCCC4)N=C3C[C@H](c3ccc(OC)cc3)[C@H]1C)N(Cc1ccncc1)C2=O	none (no result: H9c2 protect, Neddylation inh)
COc1cc(NC(=O)N[C@@H](Cc2c[nH]c3ccccc23)C(=O)O)c(C(=O)O)cc1OC	Neddylation inh 45
COc1ccc(-c2noc(CN(Cc3nccn3C)C(C)C)n2)cc1	none
COc1ccc(C(=O)NNC(=S)NC(=O)c2ccc(F)cc2)cc1Br	none
COCCCNc1oc(-c2ccccc2Cl)nc1C#N	none
Cn1ccn(CCCCCCn2ccn(C)c2=S)c1=S	none
C=CCN=C1NC(CCc2ccccc2)C(C(=O)OC)=C(C)N1Cc1ccccc1C(F)(F)F (stereo not drawn)	none (no result: H9c2 protect, Neddylation inh)
O=C1OCCN1C(=O)[C@H]1[C@H](c2ccc([N+](=O)[O-])cc2)C(c2ccccc2)=NN1c1ccc(Br)cc1	H9c2 protect 54.7
COc1cc2c(cc1OC)C(COc1ccc(F)cc1)N(C(=O)c1ccco1)CC2 (stereo not drawn)	none
CCN(CC(=O)Nc1cc(Cl)ccc1C)C(=O)CCc1nc2ccccc2c(=O)[nH]1	H9c2 protect 69
O=C(Oc1c(Cl)cc(Cl)c2cccnc12)c1cccc([N+](=O)[O-])c1	none (no result: ASAP1 GAP inh, ARFGAP1 inhibitor)
Cc1c(O)ccc2c3c(c(=O)oc12)CCC(C)C3 (stereo not drawn)	H9c2 protect 52 (not shown: Neddylation inh)
O=C(CCc1nc2ccccc2c(=O)[nH]1)N1CCN(c2ccccc2Cl)CC1	H9c2 protect 64
CC(Cc1cccs1)NC(=S)Nc1ccc(Cl)c(Cl)c1 (stereo not drawn)	none
S=C(NCc1cccnc1)Nc1cccc(Cl)c1	none
COc1ccc(/C=C(\C#N)C(=O)NCCc2ccccc2)cc1OCc1ccccc1	none
Cc1cc(C(=O)NNc2c(Cl)cccc2Cl)n(C(C)(C)C)n1	none
CCCNC(=O)c1cc(C2CCCCN2C(=O)c2ccccc2)on1 (stereo not drawn)	none
O=C1OCCN1C(=O)[C@H]1[C@H](c2ccccc2)C(c2cccc(Cl)c2)=NN1c1ccc(Br)cc1	none
COc1ccc(NC(=O)N2c3ccc(OC)cc3C(C)=CC2(C)C)cc1	Neddylation inh 44.8
COc1ccc2oc(C(=O)NNC(=O)c3ccc(F)cc3)c(C)c2c1	Neddylation inh 42
CC(C)C[C@H](NC(=O)c1nc[nH]c1C(=O)NCC(=O)OCc1ccccc1)C(=O)OCc1ccccc1	none
O=C(Nc1ccc(NC(=O)c2ccc([N+](=O)[O-])o2)cc1Cl)c1ccco1	none
CCOC(=O)CN1C(=O)[C@]2(OCCC=C[C@H]2C)c2cc(OC)ccc21	none (no result: H9c2 protect, Neddylation inh)
O=S(=O)(c1ccc(F)cc1)N1CCCc2nc(-c3ccc(Br)cc3)ccc21	none (no result: H9c2 protect, Neddylation inh)
CC(C)S(=O)(=O)C1=NSC2=NC(=O)/C(=C\c3ccc(-c4ccccc4)o3)C(=N)N21	Neddylation inh 41.5
Cc1ccnc(Nc2nc(-c3ccc(O)c(O)c3)cs2)c1	H9c2 protect 60
CCOC(=O)/C(O)=C(\C#N)c1nc2ccccc2[nH]1	Neddylation inh 50.5
COc1ccccc1OCC(=O)Nc1cccc(-c2nnc(-c3ccco3)o2)c1	H9c2 protect 64
Cc1ccccc1-c1nnnn1C1CCS(=O)(=O)C1 (stereo not drawn)	none
COc1cc(N/C(=C\C(=O)c2ccccc2)c2ccccc2)ccc1Cl	none (no result: H9c2 protect, Neddylation inh)
CNS(=O)(=O)c1ccc2nc(NC(=O)/C=C/c3ccco3)sc2c1	H9c2 protect 64
CCOc1ccc(NCc2cc3c(C(C)(C)C)nn(-c4ccccc4)c3[nH]c2=O)cc1	H9c2 protect 58
O=C(CN1CC(=O)Oc2ccccc21)OCC(=O)c1ccc(Br)cc1	H9c2 protect 56.9
Cc1oc2c(O)c(O)ccc2c(=O)c1-c1cnn(-c2ccccc2)c1	H9c2 protect 86.8
CCc1ccccc1NC(=O)CNC(=O)c1cc(C2CC2)nc2c1cnn2C(C)C	Neddylation inh 60
CCCCCCn1c(C)nc2c(c1=O)c1nc3ccccc3nc1n2/N=C/c1ccco1	H9c2 protect 90
COc1cc(N/N=C/c2ccc(N(C)C)cc2)ncn1	Neddylation inh 40
O=C1NC[C@H](c2ccccc2)OC(=O)[C@@H](Cc2ccc(F)cc2)CC/C=C/C[C@H]1CC(=O)N(CCO)Cc1ccccc1	H9c2 protect 86
